VIM-2 inh: VIM-2 metallo-beta-lactamase inhibitors, primary screen, biochemical, epi-absorbance readout, Pseudomonas aeruginosa enzyme | purified VIM-2, nitrocefin hydrolysis, epi-absorbance fluorescence | inhibition, % at 5.6 µM | 290,000 tested, 0.89% active | AID 1527, 2009;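 active = inhibition above the mean of all tested compounds plus 3 SD, cutoff set per screening run, cut at about 7.5% in these data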;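 note: red hydrolysis product quenches plate fluorescence so inhibitors raise well fluorescence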
697 NFkB inh: inhibitors of PMA/ionomycin-induced NF-kB reporter, 697 cells, primary screen, B-cell NF-kB inhibitor project, cell-based, luminescence, uHTS. 697 B-cell NF-kB luciferase reporter, 16 h. inhibition, % at 4 µM. 330,000 tested, 0.33% active. AID 435022, 2010; in the data active = inhibition above about 35%
Jurkat NFkB inh: inhibitors of induced NF-kB luciferase reporter, primary screen, TCR NF-kB activation inhibitor project, cell-based, luminescence, uHTS; Jurkat, PMA/ionomycin-induced NF-kB luciferase reporter; inhibition, % at 4 µM; 330,000 tested, 0.53% active; in the data active = inhibition above about 50%
IMP-1 inhibitor: IMP-1 metallo-beta-lactamase inhibitors, primary screen, biochemical, epi-absorbance readout, Pseudomonas aeruginosa enzyme. metallo-beta-lactamase IMP-1 (Pseudomonas aeruginosa). purified IMP-1, nitrocefin hydrolysis, epi-absorbance fluorescence. inhibition, % at 5.6 µM. 290,000 tested, 0.45% active. AID 1556, 2009;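 active = inhibition above the mean plus 3 SD of all compounds in the same screening run, cut at about 4.5% in these data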
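Assay system: purified recombinant IMP-1 beta-lactamase. Input: IMP-1 0.2 nM before substrate addition. Buffer or medium: Zinc- and detergent-supplemented HEPES buffer, pH 7.1. Schedule: 25 °C, 15 min preincubation, 25 min reaction. Signal: Epi-absorbance fluorescence, 480 nm excitation, 530 nm emission. Evaluation: percent inhibition from optical density relative to buffer-blank wells.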
aSyn UTR inh: MLPCN primary screen, SNCA 5' untranslated region. alpha-synuclein 5'UTR reporter, inhibitor activity. inhibition, % (tested at 7.5 µM). 300,000 tested, 0.82% active. AID 1813, 2009; in the data active = inhibition above about 60%;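 note: H4 neuroglioblastoma cells stably carrying SNCA 5'UTR luciferase fusion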
Mdm2 MdmX PPI: inhibitors of human Mdm2-MdmX association, primary screen, cell-based, luminescence, split luciferase, SaOS-2, uHTS | SaOS-2 split-luciferase Mdm2/MdmX complementation | inhibition, % at 8 µM | 330,000 tested, 3% active | AID 485346, 2010;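 active = inhibition of at least 50% at 8 µM in the primary screen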
697 NFkB conf: PMA/ionomycin-induced NF-kB reporter inhibitors, 697 retest, confirmation, B-cell NF-kB inhibitor project, cell-based, luminescence, single concentration; shares compounds with 697 NFkB inh; 697 B-cell NF-kB luciferase, 16 h; inhibition, % at 4 µM; 2,000 tested, 35% active; AID 449746, 2010; in the data active = inhibition mostly above about 28%, no sharp cut-off; inactive = mostly below about 22%
Mdm2 MdmX conf: Mdm2-MdmX complex disruptors, retested hits, confirmation, luminescence, single concentration | 10,000 tested, 55% active | inhibition, % at 8 µM | Mdm2-MdmX binding, luminescent assay | shares compounds with Mdm2 MdmX PPI; in the data active = inhibition above about 40%
FLuc counter: full-length luciferase signal inhibition, confirmation, counter-screen for Mdm2/MdmX interaction inhibitor project, cell-based, single concentration, SaOS-2. shares compounds with Mdm2 MdmX PPI. SaOS-2 full-length luciferase counterscreen, luminescence. inhibition, % at 8 µM. 6,200 tested, 77% active;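 active = mean inhibition at 8 µM reaching about 37%, which flags the compound as non-specific, limit read from the data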;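 note: p53-null SaOS-2 cells with luciferase driven by a doxycycline-inducible promoter; compound on cells about two nights before reading with doxycycline added after day one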
A number is an active result; n = inactive; u = inconclusive; x = no result given. Shown are actives, neighbours in structure and some others; about 4.7% of the full set was active somewhere.

SMILES	VIM-2 inh	697 NFkB inh	Jurkat NFkB inh	IMP-1 inhibitor	aSyn UTR inh	Mdm2 MdmX PPI	697 NFkB conf	Mdm2 MdmX conf	FLuc counter
COc1cc(/C=C/c2ccc3cccc(O)c3n2)cc(Cl)c1OC	n	n	n	n	n	100	n	n	x
CN1C(=O)c2cccc3c(S(=O)(=O)Nc4ccccc4F)ccc1c23	n	37.2	n	n	n	51.1	34.2	n	x
N#CC1=C(N)OC2=C(C(=O)CCC2)C1c1ccccc1 (configuration not stated)	n	n	n	n	n	n	x	x	x
Cc1noc(C)c1-c1ccc2ncnc(NCC3CCCCN3C)c2c1 (configuration not stated)	x	36.1	n	x	x	72.3	n	46.5	73.0
CC(=O)/C(C#N)=C1\NC(=O)C(Cc2cc(Cl)ccc2Cl)S1 (configuration not stated)	n	n	n	n	n	95.8	n	82.8	n
O=C(Nc1cccc([N+](=O)[O-])c1)c1ccccc1	n	n	n	n	n	n	x	x	x
COc1ccc(C(C)=O)c(Oc2ccc(S(=O)(=O)N3CCOCC3)cn2)c1	x	n	n	x	x	n	x	x	x
CN(C(=O)c1ccccc1-c1ccccc1C(=O)O)c1ccccc1	n	n	n	n	n	n	x	x	x
N=c1c2c(n(Cc3cccc(Cl)c3)c3c1CCC3)CCCC2	n	43.5	n	n	u	58.0	38.0	41.6	64.1
CCCN1CCN(CCCNC(=O)c2cc3c(s2)-c2ccccc2OC3)CC1	n	n	n	n	n	n	x	x	x
COc1ccc(-n2c(SCC#N)nc3c(sc(=S)n3-c3ccccc3)c2=O)c(OC)c1	n	n	n	n	n	n	x	x	x
CNc1nc(C)c(C(C)(C)C)s1	n	n	n	n	n	n	x	x	x
O=C(CCCCCCC(=O)Nc1ccccc1)NO	x	n	n	x	x	50	n	n	x
Cc1nn(C(C)C(=O)N2CCCC2)c(=O)c2nn(-c3ccccc3)c(C)c12 (configuration not stated)	n	n	n	n	n	n	x	x	x
Fc1ccccc1-c1nc(-c2ccccc2)no1	n	n	n	n	n	n	n	x	x
C[C@H](CO)N1C[C@H](C)[C@H](CN(C)Cc2ccccc2)Oc2c(NC(=O)Nc3ccc(F)cc3)cccc2C1=O	x	n	n	x	x	n	x	x	x
COc1ccc(/C=N\NC(=O)c2sccc2C)cc1Cn1nc(C)cc1C	n	39.2	n	n	n	59.0	44.5	63.9	73.0
Cc1nnc(SCC(=O)c2c[nH]c3ccccc23)n1C1CC1	x	n	n	x	x	n	x	x	x
Fc1ccccc1-c1nc(-c2ccncc2)no1	n	n	n	n	n	n	x	x	x
COc1cc(OC)cc(-c2cc3nc(C)c(CCC(=O)Nc4nc(C)cs4)c(C)n3n2)c1	n	36	n	n	n	n	39	x	x
CCNc1nc(C)c2cc(Br)c(=O)n(CC)c2n1	n	41	n	n	76	73	40	44	46
NS(=O)(=O)c1cccc(NC(=O)COC(=O)CCc2ccccc2)c1	n	n	n	n	n	n	x	x	x
O=c1cc(-c2ccc(O)c(O)c2)oc2ccc3ccccc3c12	x	n	n	x	x	55	n	74	131
O=C(NCc1ccccc1)C1=C[C@H](C2CCCCC2)C[C@H](OCc2ccc(CO)cc2)O1	n	n	n	n	n	51	n	63	60
